pIC50: −log10 of the molar value. The source made the active and inactive calls. No cut-off for these calls is given here.

Experiment [1] in a line: Differentiation activity of neural stem cell derived neurosphere into neurons at 10 nM after 3 days relative to control. It is filed as functional, Homo sapiens. The method, boiled down:
(§1)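 Dissociated neurospheres proliferated for 3 days, then 50–100 spheres were plated on polyornithine coverslips to differentiate, with EGF reduced to 2 ng/mL. Compound (ethanol stock, 0.1% ethanol final; ethanol-only control) was added at plating, or daily at 10 nM in proliferation, differentiation or both phases. Spheres were fixed in 4% PFA and immunostained for MAP2/TUJ1 (neurons) and GFAP (astrocytes). Confocal counts were expressed as % of TO-PRO-3-stained cells; >10 spheres per condition, 3–4 independent experiments.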

Experiment [2] in a line: Hydroxyl radical scavenging activity after 2 hrs by ABTS competition assay. The class given is functional. The method, boiled down:
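In the ABTS competition assay, hydroxyl radicals oxidize ABTS to ABTS•+, read by absorbance at 405 nm. IC50 is the concentration giving 50% decrease in ABTS•+ formed. Values are means of triplicate determinations.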

The species named for experiment [3] is Homo sapiens. Kind of experiment: Effect on neural stem cell derived neurospheres assessed as differentiation into astrocytes at 10 nM after 3 days. The class given is functional. The method, boiled down: as §1
The species named for experiment [4] is Homo sapiens. Kind of experiment: Mitotic effect on neuronal precursors in neural stem cell derived neurospheres assessed by BrdU incorporation. The class given is functional. For orientation: Dividing cells build labelled thymidine or BrdU into new DNA.
Experiment [5] is described as follows: Decrease in Notch1 mRNA expression in neural stem cell derived neurospheres during differentiation phase at 10 nM by semi-quantitative RT-PCR. The class given is functional. The arrangement: scale not given: the % may be the effect or the level left. The settings on record: Homo sapiens. Summed up: (§2)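 Neurospheres were treated with or without compound at 10 nM during the differentiation phase. Total RNA was then isolated. cDNA was made from 3 μg RNA with M-MLV reverse transcriptase and random hexamers at 37 °C for 1 h. One-tenth of the cDNA was amplified by Taq PCR with gene-specific Notch primers, using GAPDH as internal control (94/55/72 °C, 30 s each). Products were resolved on a 1% agarose gel with ethidium bromide.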

A short description of experiment [6]: Decrease in Notch2 mRNA expression in neural stem cell derived neurospheres during differentiation phase at 10 nM by semi-quantitative RT-PCR. The class given is functional. The settings on record: Homo sapiens. The arrangement: scale not given: the % may be the effect or the level left. Summed up: as §2
Experiment [7] can be described thus: Decrease in Notch3 mRNA expression in neural stem cell derived neurospheres during differentiation phase at 10 nM by semi-quantitative RT-PCR. It is filed as functional. Further details: scale not given: the % may be the effect or the level left. The note with it: Homo sapiens. Summed up:
as §2

The nature of experiment [8]: Decrease in Notch4 mRNA expression in neural stem cell derived neurospheres during differentiation phase at 10 nM by semi-quantitative RT-PCR. It is filed as functional. The arrangement: scale not given: the % may be the effect or the level left. The note with it: Homo sapiens. Summed up: as §2
Experiment [9] in a line: Effect on neural stem cell derived neurospheres during proliferation phase assessed as increase in number of MAP2 positive cells at 10 nM after 3 days. The class given is functional, Homo sapiens. The method, boiled down:
as §1

Experiment [10] is described as follows: Effect on neural stem cell derived neurospheres during differentiation phase assessed as increase in number of MAP2 positive cells at 10 nM after 3 days. It is filed as functional, Homo sapiens. Summed up:
as §1

A short description of experiment [11]: Effect on neural stem cell derived neurospheres during proliferation and differentiation phase assessed as increase in number of MAP2 positive cells at 10 nM. It is filed as functional, Homo sapiens. The method, boiled down:
as §1

In turn, `COc1cccc2[nH]cc(CCCCCCCCCCCCCCO)c12` returned an Activity in experiment [1] of 118%.
Compound `COc1cc2[nH]cc(CCCCCCCCCCCCCCCCCCO)c2cc1OC` returned an Activity in experiment [1] of 116%.
By pIC50 is commonly meant the IC50 on a negative log10 scale, so that one unit is a factor of ten. In the case of `COc1ccc2[nH]cc(CCCCCCCCCCCCCCCCO)c2c1`, in experiment [2], the pIC50 is 4.47. Besides, the Activity in [1] was 168%.
In experiment [1], `COc1cccc2[nH]cc(CCCCCCCCCCCCCCCCCCO)c12` gave an Activity of 110%.
For `OCCCCCCCCCCCCc1c[nH]c2ccccc12`, the Activity in [1] is recorded as 124%.
Consider `Cc1c(C)c2c(c(C)c1O)CCC(C)(C(=O)O)O2` (centres undefined) [TROLOX], for which the pIC50 in experiment [2] was 3.22.
With `OCCCCCCCCCCCCCCCCCCc1c[nH]c2ccccc12`, in experiment [1], the Activity turned out to be 113%.
In experiment [2], `COc1cccc2[nH]cc(CCCCCCCCCCCCCCCCO)c12` had a negative logarithm of the IC50 (pIC50) of 4.64. Further, in experiment [1], the Activity turned out to be 133%.
As to `COc1cccc2[nH]cc(CCCCCCCCCCO)c12`, the Activity in [1] was found to be 95%.
`OCCCCCCCCCCc1c[nH]c2ccccc12`: the Activity in [1] is recorded as 115%.
The compound `COc1ccc2[nH]cc(CCCCCCCCCCO)c2c1` showed an Activity in [1] of 109%.
On the same count and under the same terms, the result for `OCCCCCCCCCCCCCCCCc1c[nH]c2ccccc12` reads 144%.
For `COc1ccc2[nH]cc(CCNC(C)=O)c2c1` [MELATONIN], the pIC50 in [2] is 3.68. The Activity in experiment [1] is 119%.
For `COc1ccc2c(CCCCCCCCCCCCCCCCO)c[nH]c2c1` the same measures were 4.47 and 135%.
On to `COc1ccc2c(CCCCCCCCCCCCO)c[nH]c2c1`, for which, in experiment [1], the Activity is on record as 67%.
In [1], `COc1ccc2c(CCCCCCCCCCO)c[nH]c2c1` had an Activity of 110%.
The compound `COc1ccc2c(CCCCCCCCCCCCCCCCCCO)c[nH]c2c1` gave an Activity in experiment [1] of 156%.
On the same count and under the same terms, the result for `COc1ccc2[nH]cc(CCCCCCCCCCCCCCCCCCO)c2c1OC` reads 106%.
Regarding `COc1cccc2c(CCCCCCCCCCCCCCCCO)c[nH]c12`, the pIC50 in experiment [2] is 4.59.
In experiment [2], `COc1ccc2[nH]cc(CCCCCCCCCCCCCCCCO)c2c1OC` had a pIC50 of 4.77. Moreover, the Activity in experiment [1] stood at 118%.
As to `COc1cc2[nH]cc(CCCCCCCCCCCCCCCCO)c2cc1OC`, in experiment [2], the pIC50 was 4.47. This compound also had an Activity in [1] of 113%.
As to `COc1ccc2[nH]cc(CCCCCCCCCCCCO)c2c1`, in experiment [1], the Activity was 108%.
`COc1ccc2[nH]cc(CCCCCCCCCCCCCCCCCCO)c2c1`: the outcome in the experiment listed under Homo sapiens [3] and in the experiment filed under Homo sapiens [4] was inactive. Also, the Activity is 169% in experiment [1]; over 70% in experiment [5]; over 70% in experiment [6]; over 70% in experiment [7]; 19% in [8]; “<=90%” in experiment [9]. The Activity entry in experiment [10] and in experiment [11] was “<=90%” throughout.
For the compound `OCCCCCCCCCCCCCCc1c[nH]c2ccccc12`, the Activity in experiment [1] is on record as 118%.
The same measure, in the same setting: the value for `COc1ccc2c(CCCCCCCCCCCCCCO)c[nH]c2c1` was 82%.
As to `CC1=C(CCCCCCCCCCCCCCCO)C(C)(C)CCC1=O`, in experiment [2], the result was inactive.
In experiment [2], `CCCCCCCCCCCCCCCc1c[nH]c2ccc(OC)cc12` gave a pIC50 of 3.68.
For `COc1cccc2[nH]cc(CCCCCCCCCCCCO)c12`, in experiment [1], the Activity is 98%.
As to `COc1ccc2[nH]cc(CCCCCCCCCCCCCCO)c2c1`, in experiment [1], the Activity is 143%.

Source of the values: ChEMBL document CHEMBL1149253, “Effects of indole fatty alcohols on the differentiation of neural stem cell derived neurospheres” (J Med Chem, 2004).
